# Compound activity as filed in PubChem BioAssay.
# Hits are enriched below; roughly 2.6% of the tested compounds scored in any of these assays.
# Platelet DG rel – modulates dense granule release in human platelets. human platelet-rich plasma, SFLLRN dense granule ATP release, luminescence. inhibition, %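 (compounds screened at 7.5 µM in platelet-rich plasma)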. 300,000 tested, 0.22% active. AID 1663;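 active means mean replicate score, as percent of positive control, at or above 50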
# SENP8 block-1 – SENP8 (human) protease inhibition | Q96LD8 | inhibition, % at 20 µM | AID 602440 | 360,000 tested, 0.64% active | recombinant SENP8, Nedd8 substrate fluorescence; in the data active means inhibition mostly above about 40%, no sharp cut-off; inactive means mostly below about 27%
# SENP8 block-2 – inhibitors of human SENP8 protease. Q96LD8. purified SENP8, Z-RLRGG-aminoluciferin cleavage, luminescence. inhibition, % at 10 µM. 330,000 tested, 1.2% active. AID 2540; in the data active means inhibition above about 50%
# SENP7 block – SENP7 protease inhibition; Q9BQF6; recombinant SENP7, Z-RLRGG-aminoluciferin luminescence, 40 min; inhibition, % at 5 µM; 330,000 tested, 1.5% active; AID 434973;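 active means inhibition above about 50% at the single test dose, limit read from the data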;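 further: plate controls were DMSO with enzyme for no effect and no enzyme buffer wells for full effect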
# SENP1 inh – inhibitors of human SENP1 SUMO protease catalytic domain. Q9P0U3. recombinant SENP1 catalytic domain, CyPet-SUMO1-YPet FRET cleavage. inhibition, % at 10 µM. 360,000 tested, 0.21% active;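 active means inhibition at least 30% at 10 µM, raw YFP signal under a set limit, fluorescence ratio 0.5 to 1.5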;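 further: 0% = enzyme with DMSO and 100% = no enzyme wells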
#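 system = hSENP1 catalytic domain, recombinant | reagent = SFCypet-SUMO1-SFYpet substrate at 25 nM | doses = one dose per compound, 10 µM, 0.5% DMSO | incubation = enzyme reaction for 50 min at room temperature, dark | measured by = FRET, CFP and YFP emission | controls = no-enzyme low, enzyme-DMSO high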
# SENP6 block – inhibitors of human SENP6 protease; Recombinant SENP6 catalytic domain, aminoluciferin luminescence; inhibition, % at 10 µM; 330,000 tested, 1.8% active;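 active means inhibition above about 50% at the single tested dose, limit read from the data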;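 further: plate controls were DMSO wells with enzyme for no effect and DMSO wells lacking enzyme for full effect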
# Target sequence (Q9GZR1 628-1112 limits assumed): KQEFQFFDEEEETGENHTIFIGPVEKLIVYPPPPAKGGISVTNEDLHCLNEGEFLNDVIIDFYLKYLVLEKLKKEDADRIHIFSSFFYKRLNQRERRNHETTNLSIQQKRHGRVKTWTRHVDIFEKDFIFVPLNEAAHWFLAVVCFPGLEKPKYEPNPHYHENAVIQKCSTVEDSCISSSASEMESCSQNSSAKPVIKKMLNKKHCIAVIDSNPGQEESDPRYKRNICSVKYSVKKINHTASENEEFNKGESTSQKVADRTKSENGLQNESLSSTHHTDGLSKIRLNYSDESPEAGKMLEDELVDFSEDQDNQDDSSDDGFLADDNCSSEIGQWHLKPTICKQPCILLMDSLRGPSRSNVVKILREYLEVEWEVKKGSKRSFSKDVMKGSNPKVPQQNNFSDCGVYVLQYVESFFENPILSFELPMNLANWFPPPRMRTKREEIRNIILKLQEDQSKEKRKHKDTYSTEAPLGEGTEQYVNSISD
# SENP8 conf – confirmation of human SENP8 protease inhibitors | shares compounds with SENP7 block | Recombinant SENP8, Z-RLRGG-aminoluciferin luminescence, 60 min | inhibition, % at 12.5 µM | 6,200 tested, 40% active;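 active means mean inhibition across replicates above about 50%, limit read from the data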
# SENP6 conf – human SENP6 inhibition, confirmed. 6,200 tested, 58% active. shares compounds with SENP7 block. inhibition, % at 12.5 µM. AID 488915. recombinant SENP6, Z-RLRGG-aminoluciferin luminescence
# SENP7 conf – confirmation of human SENP7 protease inhibitors; shares compounds with SENP7 block; recombinant SENP7, Z-RLRGG-aminoluciferin luminescence, 40 min; inhibition, % at 12.5 µM; 6,200 tested, 69% active; AID 488917
# Casp3 SENP sel – caspase-3 inhibition (SENP selectivity assay) | purified caspase-3, Z-DEVD-aminoluciferin luminescence, 60 min | inhibition, % at 12.5 µM | 6,200 tested, 60% active | AID 488918 | shares compounds with SENP7 block;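 active means mean inhibition above about 50%, limit read from the data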;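 further: plate controls were enzyme with DMSO for no effect and wells without caspase-3 for full effect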
# Target sequence (P42574 28-227 limits assumed): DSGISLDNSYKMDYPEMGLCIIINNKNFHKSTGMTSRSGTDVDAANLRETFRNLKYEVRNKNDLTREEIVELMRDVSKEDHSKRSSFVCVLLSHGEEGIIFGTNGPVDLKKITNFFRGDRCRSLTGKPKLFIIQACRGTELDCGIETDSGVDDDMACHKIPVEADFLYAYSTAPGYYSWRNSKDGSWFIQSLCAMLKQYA
# Luc interf – counter-screen for SENP inhibitors: luminescence interference. inhibition, % at 12.5 µM. Pre-incubated SENP8/Z-RLRGG-aminoluciferin, luciferase luminescence interference. AID 488919. 6,200 tested, 39% active. shares compounds with SENP7 block;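 active means mean inhibition above about 50% when retested at one dose, limit read from the data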;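 further: plate controls were DMSO wells with completed reaction for no effect and substrate without enzyme for full effect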
# An asterisk follows results filed as active; i = inactive; . = no result shown.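 How the source made its calls, unless noted: active means mean inhibition above about 50% in the one-dose retest (limit read from the data); inactive means the rest.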
SMILES,Platelet DG rel,SENP8 block-1,SENP8 block-2,SENP7 block,SENP1 inh,SENP6 block,SENP8 conf,SENP6 conf,SENP7 conf,Casp3 SENP sel,Luc interf
CC(C)(C)OC(=O)NCCCC[C@H](NC(=O)c1nc[nH]c1C(=O)N1CCc2ccccc2C1)C(=O)OC(C)(C)C,4.8,11.5,1.4,1.0,1.8,-3.6,.,.,.,.,.
O=C(NCCN=C1NS(=O)(=O)c2ccccc21)c1ccco1,3.5,6.0,-0.8,4.6,-0.3,4.3,.,.,.,.,.
CCCOc1ccc(/C(O)=C2/C(=O)C(=O)N(CCCn3ccnc3)C2c2cccnc2)cc1 (stereo not given),11.3,-56.6,3.5,-4.9,0.0,11.6,.,.,.,.,.
COc1cccc(-c2nc(-c3ccccn3)no2)c1,26.5,.,91.8*,97.0*,.,97.3*,94.7*,97.5*,102.7*,98.5*,96.5*
O=C(CCCN1C(=O)/C(=C/c2cccc(Br)c2)SC1=S)N1CCOCC1,-13.9,9.0,27.3,10.2,1.5,64.1*,33.1,58.3*,65.2*,10.8,26.4
CCc1ccc(/C=C/C(=O)c2ccc(N3CCOCC3)cc2)cc1,-3.0,-19.5,-15.2,-0.6,4.5,-11.3,.,.,.,.,.
O=C(CSc1nnc2nnc3ccccc3n12)N1CCOCC1,-17.0,-12.0,-11.5,7.9,2.3,-6.3,.,.,.,.,.
O=C(O/N=C1\CCCc2ccccc21)c1cccc(Cl)c1,-0.6,5.0,46.4,82.0*,2.7,82.9*,65.9*,63.6*,90.0*,64.6*,42.6
Cc1ccc(NC(=S)NC2CC3CCCC(C2)N3Cc2cccs2)cc1 (stereo not given),-10.4,12.9,-2.1,0.7,0.2,0.3,.,.,.,.,.
COc1ccc2nc(Nc3ccc4c(c3)OCO4)sc2c1,3.3,29.8,-22.3,58.4*,0.9,9.3,2.8,1.9,21.7,28.7,18.6
Cc1ccc(-c2cnc3cc(C)nn3c2)cc1,-13.1,-5.3,46.6,75.1*,1.3,58.0*,50.7*,60.8*,82.8*,72.0*,25.3
O=C(Nc1ccc2nc(-c3ccccc3)[nH]c2c1)c1ccco1,-2.2,-237.1,-4.7,9.5,-1.4,19.7,.,.,.,.,.
CCOC(=O)Cn1c2ccc(C)cc2c2nc(C)sc21,-5.1,11.1,6.2,2.4,-3.7,50.8*,7.6,8.5,-5.6,-7.8,-10.0
O=C(CN1C(=O)c2ccccc2C1=O)Nc1sc2c(c1C(=O)NCC1CCCO1)CCC2 (stereo not given),-16.1,4.4,4.8,0.2,-8.9,-11.1,.,.,.,.,.
CCC(=O)Nc1ccc(-c2nnc(-c3ccccc3)o2)cc1,1.0,i,38.2,74.8*,0.8,72.1*,19.5,17.1,10.2,40.3,4.5
Cc1occc1C(=O)N/N=C/C(Br)=C\c1ccccc1,14.4,13.6,90.9*,95.6*,1.2,91.7*,90.7*,94.9*,101.1*,89.7*,60.6*
COCCN1C(=O)c2oc3ccccc3c(=O)c2C1c1ccc(C(=O)OC)cc1 (stereo not given),10.5,13.0,-3.0,-8.2,1.6,18.7,.,.,.,.,.
O=C(CCC(=O)N(CC(=O)NC1CCCC1)Cc1ccccc1)Nc1nccs1,-18.2,9.2,-1.7,-4.4,2.1,-3.6,.,.,.,.,.
O=C1c2cccnc2C(=O)N1CO,1.2,30.9,-0.1,-4.5,2.8,0.8,.,.,.,.,.
CS(=O)(=O)c1ccc2nc(NC(=O)c3ccccc3)sc2c1,33.1,-42.1,78.4*,88.0*,1.5,88.4*,13.6,80.5*,94.2*,87.8*,24.4
COc1ccc(-c2ccn(-c3cccc(F)n3)n2)cc1,.,-181.5,8.5,4.0,-16.0,1.7,.,.,.,.,.
Cc1ccc(-c2csc3nc[nH]c(=O)c23)cc1,-4.1,1.4,-4.0,-5.9,-1.0,-3.1,.,.,.,.,.
Cc1ccccc1Cn1c(-c2ccc(=O)[nH]c2)nc2ccccc21,3.0,-27.0,-0.5,6.9,-3.0,-6.7,.,.,.,.,.
COc1ccc(CCNC(=O)CCNS(=O)(=O)c2cccc3nonc23)cc1OC,-5.3,0.3,-1.0,80.1*,1.5,-10.8,-0.2,6.8,7.8,1.5,1.1
Cc1ccc(-c2noc(COC(=O)c3ccco3)n2)cc1,.,14.8,62.8*,68.0*,-0.7,78.2*,76.3*,76.3*,94.6*,71.5*,68.1*
SMILES,Platelet DG rel,SENP8 block-1,SENP8 block-2,SENP7 block,SENP1 inh,SENP6 block,SENP8 conf,SENP6 conf,SENP7 conf,Casp3 SENP sel,Luc interf
CC(C)[C@@H](CO)NC(=O)c1ccc2c3n(nc2c1)-c1ccc(Cl)cc1CO3,0.9,-68.8,-0.6,-0.9,-5.1,1.9,.,.,.,.,.
Brc1ccc(-c2nnc(-c3cccc(Br)c3)o2)cc1,4.6,-0.6,-13.2,7.4,1.3,-4.4,.,.,.,.,.
Cc1ccc(/C=N/N2CCN(c3ccccn3)CC2)cc1,0.8,11.2,-16.3,-2.1,4.3,1.0,.,.,.,.,.
O=C(N/N=C/c1ccc(OC(=O)c2cccc(F)c2)cc1)c1cccnc1,-1.7,-2.3,24.5,12.5,2.5,35.9,.,.,.,.,.
Cc1ccc(C(=O)C(C)OC(=O)c2cc(=O)[nH]c3ccccc23)cc1 (stereo not given),-34.8,-227.1,-7.8,1.6,2.8,-2.5,.,.,.,.,.
CCCc1nc(-c2ccc(-c3ccc(F)cc3)cc2)no1,-6.7,12.9,6.1,57.1*,1.2,51.5*,14.1,15.8,20.1,28.3,12.7
O=C(COc1ccc2ccccc2c1)Nc1nccs1,-14.3,3.0,66.3*,77.3*,-4.9,61.0*,42.0,88.9*,98.9*,81.4*,75.9*
O=C(NCc1ccccc1)c1cccc(COc2ccc3c(c2)CCC3)c1,9.2,-1.2,6.8,-1.1,-5.0,24.5,.,.,.,.,.
Cc1cccc(-c2noc(-c3c(C)noc3C)n2)c1,-1.8,25.8,57.5*,47.8,0.2,70.8*,28.9,37.8,52.5*,49.6,16.5
C=CCNC(=S)Nc1ccc2nsnc2c1,14.2,-4.4,18.1,21.0,18.1,59.7*,11.2,3.9,10.0,5.9,3.3
O=C(/C=C/c1ccccc1)NC(NC(=S)Nc1cccc(Cl)c1)C(Cl)(Cl)Cl (stereo not given),-0.3,29.7,-5.0,-3.8,-3.0,-1.7,.,.,.,.,.
O=C(CNc1cccc2ccccc12)N/N=C/c1cccc(Oc2ccccc2)c1,3.3,-260.9,51.4*,24.5,-32.2,67.3*,6.6,-3.4,-6.1,-4.3,-4.1
COC(=O)C(C)Sc1nc2c([nH]c3ccccc32)c(=O)n1C (stereo not given),0.1,-2.3,3.5,2.6,0.3,4.7,.,.,.,.,.
Cc1cc2sc3ccc(C#CC4(O)CCCCC4)cc3c(=O)c2cc1C,7.1,-293.0,94.0*,98.9*,-135.1,97.2*,-3.5,13.7,23.9,72.9*,1.7
